Measurements reported in paper PMC3767132 (Organic & biomolecular chemistry, 2012).
Like-named read-outs stand apart in the source and are kept apart here.

Key:
HUVEC [1] = test: HUVEC proliferation assay using [3H]-thymidine incorporation; format: cell-based, human
hMetAP2 = hMetAP2 (Homo sapiens, UniProt P50579); test: human MetAP2 enzyme assay; format: biochemical; conditions: for b = bottom value in the dose-response curve, hMetAP2: noted only when above 15%; for inhibition at 10 µM: read-out: inhibition of MetAP2 activity in HTS
Sequence of hMetAP2 (P50579 whole entry): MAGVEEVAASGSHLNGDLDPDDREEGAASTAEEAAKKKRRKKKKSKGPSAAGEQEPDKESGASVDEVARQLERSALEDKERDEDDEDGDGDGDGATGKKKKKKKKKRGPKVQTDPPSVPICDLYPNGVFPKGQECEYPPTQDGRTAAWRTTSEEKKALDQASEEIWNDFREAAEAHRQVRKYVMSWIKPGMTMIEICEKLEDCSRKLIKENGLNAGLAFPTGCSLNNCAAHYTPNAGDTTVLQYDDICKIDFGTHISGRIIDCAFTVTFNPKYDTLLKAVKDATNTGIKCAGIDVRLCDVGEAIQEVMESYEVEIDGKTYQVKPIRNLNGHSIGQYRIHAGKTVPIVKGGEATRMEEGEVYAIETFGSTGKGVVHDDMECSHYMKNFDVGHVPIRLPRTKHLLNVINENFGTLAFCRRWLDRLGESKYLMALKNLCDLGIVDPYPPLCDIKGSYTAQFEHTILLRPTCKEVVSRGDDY

SIRT1 = test: Immunoblot of Ac-p53; format: cell-based, human; conditions: for Immunoblot Ac-p53: compound treated HUVEC lysates, 24 h, signal relative to DMSO = 1.0; for effect on the levels of Ac-p53: up to 10 μM, data not shown
Summary of the method: (§1)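 HUVEC were exposed to test compound for 24 h, typically at 5 μM (some up to 10 μM), with DMSO as negative control. Lysates were immunoblotted for Met-14-3-3γ, 14-3-3γ, Ac-p53 and total p53. Band densities were taken as Met-14-3-3γ/14-3-3γ and Ac-p53/p53 per lane, relative to DMSO = 1.0. Ac-p53 was scored −(<2.0), +(2.0–7.0), ++(7.1–11.6), +++(>11.6).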

MetAP = test: Immunoblot of Met-14-3-3γ; format: cell-based, human; conditions: for Immunoblot Met-14-3-3γ: compound treated HUVEC lysates, 24 h, signal relative to DMSO = 1.0; for effect on the levels of Met-14-3-3γ: up to 10 μM, HUVEC, data not shown
Summary of the method: as §1

hMetAP1 = hMetAP1 (Homo sapiens, UniProt P53582); test: human MetAP1 enzyme assay; format: biochemical; conditions: for b = bottom value in the dose-response curve, hMetAP1: noted only when above 15%
HeLa = HeLa proliferation assay, 3H-T uptake; format: cell-based; conditions: for IC50: Homo sapiens, HeLa, read-out: IC50 3H-T Uptake HeLa
HUVEC [2] = test: HUVEC cell-viability assay using calcein-AM; format: cell-based, human; conditions: for IC50: Homo sapiens, HUVEC, read-out: IC50 Calcein-AM HUVEC
Jurkat-T = test: Jurkat T proliferation assay, 3H-T uptake; format: cell-based; conditions: for IC50: Homo sapiens, Jurkat, read-out: IC50 3H-T Uptake Jurkat-T
HFF = HFF cell-viability assay using calcein-AM; format: cell-based, human; conditions: for IC50: Homo sapiens, HFF, read-out: IC50 Calcein-AM HFF
[3] = Homo sapiens, HUVEC, read-out: IC50 HUVEC
[4] = IC50 hMetAP1, enzyme assay, 10 μM Co2+
[5] = read-out: IC50 HUVEC, proliferation, 3H-T uptake
[6] = read-out: IC50 hMetAP2, enzyme assay, 10 μM Mn2+
[7] = read-out: IC50 hMetAP1, enzyme assay, 10 μM Co2+
[8] = Homo sapiens, HUVEC, read-out: IC50 HUVEC, proliferation, 3H-T uptake

IC50 (hMetAP2) [µM] | IC50 (hMetAP1; [4]) [µM] | IC50 (hMetAP2; [6]) [µM] | IC50 (hMetAP1; [7]) [µM] | Structure (SMILES) | IC50 (HUVEC [1]; [3]) [µM] | IC50 (HUVEC [1]; [5]) [µM] | also measured
 |  | > 15 | > 15 | OCCOc1ccc(Cl)c2cccnc12 [Entry 29] |  | 2.4 ± 0.3 | 
> 40 | > 40 |  |  | CCCCCC(=O)Nc1ccc(O)c2ncccc12 [Entry 39, N-(8-Hydroxyquinolin-5-yl)hexanamide] | 8.45 ± 0.91 |  | 
> 40 | > 40 |  |  | CC(C)S(=O)(=O)Nc1ccc(O)c2ncccc12 [Entry 41, N-(8-Hydroxyquinolin-5-yl)propane-2-sulfonamide] | 12.9 ± 0.13 |  | 
0.434 ± 0.1 | > 15 |  |  | CC(C)(C)C(=O)Oc1ccc([N+](=O)[O-])c2cccnc12 [Entry 46, 5-nitroquinolin-8-yl pivalate] |  |  | Immunoblot Ac-p53 (SIRT1): ++ (++, 7.1–11.6); Immunoblot Met-14-3-3γ (MetAP): + (+, ≥1.5)
20.1 | 7.21 ± 1.3 |  |  | CCN(CC)c1ccc(O)c2ncccc12 [Entry 35, 5-(N,N-Diethyl)amino-8-hydroxyquinoline] | 0.329 ± 0.17 |  | b = bottom value in the dose-response curve, hMetAP2 (hMetAP2): 25%; b = bottom value in the dose-response curve, hMetAP1 (hMetAP1): 29%
 |  | > 15 | > 15 | Oc1c(I)cc(I)c2cccnc12 [Entry 11] |  | 2.62 ± 0.08 | 
 |  | > 15 | > 15 | O=[N+]([O-])c1cc(Cl)c2cccnc2c1O [Entry 44] |  | 7.73 ± 0.77 | 
 |  | > 15 | > 15 | Oc1c(Br)cc(Cl)c2cccnc12 [Entry 8] |  | 2.21 ± 0.6 | 
> 15 | 6.97 ± 0.25 |  |  | Cc1ccc(S(=O)(=O)Nc2cccc3cccnc23)cc1 [Entry 32, 8-quinolinyl p-toluenesulfonamide] | 0.308 ± 0.04 |  | IC50 (HeLa): 1.12 ± 0.2 µM; IC50 (HUVEC [2]): 1.47 ± 0.2 µM; IC50 (Jurkat-T): 0.79 ± 0.08 µM; b = bottom value of the curve, Calcein-AM HFF (HFF): 21%; IC50 (HFF): 0.909 ± 0.12 µM; Immunoblot Ac-p53 (SIRT1): − (−, <2.0); effect on the levels of Ac-p53 (SIRT1; HUVEC): no effect; Immunoblot Met-14-3-3γ (MetAP): − (−, >1.5); effect on the levels of Met-14-3-3γ (MetAP): no effect; b = bottom value in the dose-response curve, hMetAP1 (hMetAP1): 21%
2.39 ± 0.31 | > 15 |  |  | Oc1c(I)cc(Cl)c2cccnc12 [Entry 7, Clioquinol, reference compound] | 2.42 ± 0.5 |  | IC50 (hMetAP1; IC50 MetAP1 with Co2+, Co2+ metalloform, data not shown): > 50 µM
 |  | > 40 | > 40 | CC(=O)Nc1ccc(O)c2ncccc12 [Entry 38] |  | 10.2 ± 1.1 | b = bottom value in the dose-response curve, HUVEC (HUVEC [1]; 3H-T uptake, noted only when above 15%): 28%
2.75 ± 0.4 | > 50 |  |  | Oc1c(C(Nc2nccs2)c2ccco2)cc(Cl)c2cccnc12 (centres unmarked) [Entry 19, 5-Chloro-7-(furan-2-yl(thiazole-2-ylamino)methyl)quinolin-8-ol] | 2.53 ± 0.13 |  | 
11.9 | 8.92 ± 1.2 |  |  | Nc1ccc(O)c2ncccc12 [Entry 34, 5-aminoquinolin-8-ol] | 0.218 ± 0.04 |  | more potent against HUVEC than HeLa (HeLa; 3H-T uptake): about 8 times; IC50 (HeLa): 2.36 ± 0.5 µM; b = bottom value of the curve, Calcein-AM HUVEC (HUVEC [2]): 19%; IC50 (HUVEC [2]): 1.84 µM; more potent against HUVEC than Jurkat T (Jurkat-T; 3H-T uptake): about 8 times; IC50 (Jurkat-T): 1.28 ± 0.3 µM; b = bottom value in the dose-response curve, hMetAP2 (hMetAP2): 26%; b = bottom value of the curve, Calcein-AM HFF (HFF): 38%; IC50 (HFF): 37.3 ± 2.1 µM; selectivity for HUVEC inhibition than HFF (HFF; calcein-AM): ~30 times; Immunoblot Ac-p53 (SIRT1): − (−, <2.0); effect on the levels of Ac-p53 (SIRT1; HUVEC): no effect; Immunoblot Met-14-3-3γ (MetAP): − (−, >1.5); effect on the levels of Met-14-3-3γ (MetAP): no effect
> 40 | 1.46 ± 0.3 |  |  | COc1ccc(CN(Cc2ccc(OC)cc2)c2ccc(O)c3ncccc23)cc1 [Entry 37, 5-(N,N-Di[(4-methoxy)benzyl])amino-8-hydroxyquinoline] | 0.551 ± 0.08 |  | b = bottom value in the dose-response curve, hMetAP1 (hMetAP1): 32%
 |  | > 15 | > 15 | Cc1ccc2cccc(O)c2n1 [Entry 2] |  | 2.7 ± 0.61 | 

Continued, molecule first:

Structure (SMILES) | IC50 (hMetAP2) [µM] | IC50 (hMetAP1; [4]) [µM] | IC50 (hMetAP2; [6]) [µM] | IC50 (hMetAP1; [7]) [µM] | IC50 (HUVEC [1]; [3]) [µM] | IC50 (HUVEC [1]; [5]) [µM] | also measured
COc1ccc(N2CCN(Cc3cc(Cl)c4cccnc4c3O)CC2)cc1 [Entry 17, 5-Chloro-7-((4-(4-methoxyphenyl)piperazin-1-yl)methyl)-quinolin-8-ol] | > 15 | > 15 |  |  | 1.46 ± 0.33 |  | level of Ac-p53 compared to DMSO treated cells (SIRT1; 10 μM, HUVEC): did increase; Immunoblot Ac-p53 (SIRT1): + (+, 2.0–7.0); Immunoblot Met-14-3-3γ (MetAP): − (−, >1.5)
N#Cc1ccc2cccc(O)c2n1 [Entry 3] |  |  | > 15 | > 15 |  | > 50 | 
C=CCOc1cccc2ccc(C#N)nc12 [Entry 30, 8-(Allyloxy)quinoline-2-carbonitrile] | > 15 | > 15 |  |  | > 50 |  | 
O=C(Nc1cc(F)cc(F)c1)Oc1ccc(Cl)c2cccnc12 [Entry 23, 5-Chloroquinolin-8-yl 3,5-difluorophenylcarbamate] | > 15 | > 15 |  |  |  |  | IC50 (HUVEC [1]; [8]): 2.2 ± 0.1 µM
CCCCCCN(CCCCCC)c1ccc(O)c2ncccc12 [Entry 36, 5-(N,N-Di-n-hexyl)amino-8-hydroxyquinoline] | > 40 | > 40 |  |  | 0.789 ± 0.21 |  | 
Oc1ccc(Cl)c2cccnc12 [Entry 4, Cloxyquin, reference compound] |  |  |  |  | 1.41 ± 0.1 |  | 
Oc1c(Cl)cc(Cl)c2cccnc12 [Entry 9] |  |  | > 15 | > 15 |  | 3.64 ± 0.53 | 
Oc1c(Br)cc(Br)c2cccnc12 [Entry 10] |  |  | > 15 | > 15 |  | 2.53 ± 0.71 | 
C=CCOc1c(Cl)cc(Cl)c2cccnc12 [Entry 28, 8-(Allyloxy)-5,7-dichloroquinoline] | > 15 | > 15 |  |  | 2.32 ± 0.23 |  | 
Nc1cccc2cccnc12 [Entry 31, 8-aminoquinoline] | > 15 | > 15 |  |  |  |  | IC50 (HUVEC [1]; [8]): > 50 µM
Oc1cccc2cccnc12 [Entry 1, 8-hydroxyquinoline] |  |  |  |  | 6.21 ± 1.1 |  | IC50 (hMetAP1; IC50 hMetAP1): > 15 µM
Nc1cc(Cl)c2cccnc2c1O [Entry 45] |  |  | > 15 | > 40 |  | 0.273 ± 0.07 | Immunoblot Ac-p53 (SIRT1): − (−, <2.0); effect on the levels of Ac-p53 (SIRT1; HUVEC): no effect; Immunoblot Met-14-3-3γ (MetAP): − (−, >1.5); effect on the levels of Met-14-3-3γ (MetAP): no effect
CCOP(=O)(OCC)Oc1ccc(Cl)c2cccnc12 [Entry 26, 5-chloroquinolin-8-yl diethyl phosphate] | > 15 | > 15 |  |  | > 50 |  | 
O=C(Nc1ccccc1)Oc1ccc(Cl)c2cccnc12 [Entry 22, 5-chloroquinolin-8-yl phenylcarbamate] | 5.26 ± 0.6 | > 15 |  |  |  | 1.21 ± 0.51 | IC50 (HUVEC [1]; [8]): 1.2 µM; b = bottom value in the dose-response curve, hMetAP2 (hMetAP2): 24%; inhibition at 10 µM (hMetAP2): > 90%
O=C(Nc1ccc(F)cc1)Oc1c(Cl)cc(Cl)c2cccnc12 [Entry 25, 5,7-Dichloroquinolin-8-yl 4-fluorophenylcarbamate] | > 15 | > 15 |  |  |  |  | IC50 (HUVEC [1]; [8]): 3.58 ± 0.9 µM
NC(=O)COc1ccc([N+](=O)[O-])c2cccnc12 [Entry 50, 2-(5-nitroquinolin-8-yloxy)acetamide] | 1.06 ± 0.5 | > 15 |  |  | 6.3 ± 1.4 |  | 
CCOC(=O)COc1ccc([N+](=O)[O-])c2cccnc12 [Entry 49, ethyl 2-(5-nitroquinolin-8-yloxy)acetate] | > 15 | > 15 |  |  | 7.3 ± 0.81 |  | 
C=CCOc1ccc(Cl)c2cccnc12 [Entry 27, 5-chloro-8-allyloxyquinoline] | > 50 | > 15 |  |  | > 50 |  | inhibition at 10 µM (hMetAP2): > 90%
Oc1c(CN2CCOCC2)ccc2cccnc12 [Entry 12] |  |  | > 15 | > 50 |  | > 20 | 
O=S(=O)(O)c1ccc(O)c2ncccc12 [Entry 6] |  |  | > 15 |  |  | > 50 | 
Oc1c(C(c2ccccc2)N2CCOCC2)cc(Cl)c2cccnc12 (centres unmarked) [Entry 18, 5-Chloro-7-(morpholino(phenyl)methyl)quinolin-8-ol] |  | 14 |  |  | 1.92 ± 0.6 |  | IC50 (HUVEC [2]): 3.55 ± 0.9 µM; b = bottom value of the curve, Calcein-AM HFF (HFF): 18%; IC50 (HFF): 3.66 ± 0.7 µM
O=C(NCCCl)Oc1c(Cl)cc(Cl)c2cccnc12 [Entry 21, 5,7-Dichloroquinolin-8-yl 2-chloroethylcarbamate] |  | > 15 |  |  |  |  | IC50 (HUVEC [1]; [8]): 2.62 ± 0.5 µM
O=C(Nc1ccc(O)c2ncccc12)N1CCOCC1 [Entry 42, N-(8-Hydroxyquinolin-5-yl)morpholine-4-carboxamide] | > 40 | > 40 |  |  | 1.88 ± 0.3 |  | 
Cc1ccc2c([N+](=O)[O-])cc([N+](=O)[O-])c(O)c2n1 [Entry 43] |  |  | > 15 | 17.3 ± 1.7 |  | 15.7 ± 1.3 | 
